High-throughput results (PubChem BioAssay)
CAL PDZ FP-1 = blocks peptide binding to human CAL PDZ domain | Q9HD26 | 330,000 compounds, 0.02% hits | purified CAL PDZ, TMR-peptide fluorescence polarization, 1 h | inhibition, % at 20 µM;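 active means highest replicate inhibition of at least 40%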;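 further: plate controls were DMSO neutral control wells for no effect and unlabeled competitor peptide control wells for full effect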
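Material: tagged CAL PDZ protein CerCALP, purified; buffer or medium: sodium phosphate/NaCl buffer pH 7.4 with TCEP, IgG, Thesit; also added: fluorescent TMR peptide probe; schedule: 1 h incubation at room temperature before polarization reading; technique: fluorescence polarization from S- and P-plane intensities, G-factor corrected; control set: unlabelled peptide and DMSO controls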
Cneo AK release = causes C. neoformans cell lysis. lysis activity, % at 15 µM. adenylate kinase release luminescence, 4 h; normalised: neutral wells 0, clomiphene wells 100. 360,000 compounds, 0.2% hits;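 active means mean lysis activity across replicates of at least 80%, whatever share of replicates individually reach that level; inactive means mean lysis activity below 80%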
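Material: C. neoformans cells; Schedule: 4 h static compound exposure, 37 °C, read 1 h post-reagent; Measured by: adenylate kinase release luminescence; Read-out: signal increase indicating cell lysis; Controls: Clomiphene as positive lysis control.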
CAL PDZ FP-2 = CAL PDZ (human) peptide binding inhibition; Q9HD26; purified CAL PDZ, TMR-peptide fluorescence polarization, 1 h; inhibition, % at 24.9 µM; 300,000 compounds, 0.92% hits;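 active means mean inhibition of at least 30% with at least half of replicates also reaching 30%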;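 further: 0% = DMSO neutral control and 100% = excess unlabeled competitor peptide PRC23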
PglD DTNB = PglD (C. jejuni) enzyme inhibition; AID 602405; purified PglD enzyme, DTNB colorimetric CoA detection; 360,000 compounds, 0.098% hits; inhibition, % at 12.5 µM; in the data active means inhibition above about 16%, passing the limit was not always enough
miR-122 sensor = miR-122 inhibition in Huh7 cells; Huh7 miR-122 Renilla luciferase sensor, 48 h; neutral wells = 0, positive control = 100; 340,000 compounds, 0.3% hits; activation (reporter increase), % at 12.5 µM;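 active means mean replicate activation score at least 90 and every replicate individually at or above 90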;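 further: higher luciferase means less miR-122 activity so hits act as miR-122 inhibitors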
* marks the source's active call; other numbers are inactive results; nt = no result given; [ ] = remark or other dose. This is a sample that favours compounds with a hit; in the whole collection about 1.1% have one here.

SMILES	CAL PDZ FP-1	Cneo AK release	CAL PDZ FP-2	PglD DTNB	miR-122 sensor
O=C(Cc1ccccc1)NCC(=O)N1CCN(c2ccccc2F)CC1	-1.6	1.0	-10.4	2.4	-0.3
Cc1onc(-c2ccc(Cl)cc2Cl)c1-c1csc(N/N=C/c2ccccc2)n1	-0.6	nt	54.2*	nt	nt
O=C(CCNC(=O)C1CCN(S(=O)(=O)c2ccccc2)CC1)NCc1ccc(Cl)c(Cl)c1	-3.3	-0.7	-4.5	-2.1	-0.7
CCCn1nc(NS(=O)(=O)c2ccccc2)c2cc3ccccc3nc21	-1.0	-12.4	58.4*	-5.6	-2.0
CCOc1ccc(NC(=O)CN(C)C(=O)c2ccc3nc(CC)c(CC)nc3c2)cc1OCC	-0.1	0.0	39.0*	-1.2	nt
Cc1nc(SCC(=O)N2CCN(C(=O)c3cccs3)CC2)c2c(C)c(C)sc2n1	-1.2	-1.2	0.3	2.3	-2.3
Clc1ccc(-c2nsc(N3CCOCC3)n2)c(Cl)c1	-0.8	-2.7	62.3*	1.0	-2.5
COc1ccccc1NS(=O)(=O)c1cc(C(=O)NCc2ccco2)ccc1C	-1.0	1.9	nt	-1.5	109.9*
O=c1c2ccccc2c2ccccc2c(=O)n1-c1ccccc1	-1.6	nt	-3.2	nt	nt
C[C@@H]1CN([C@@H](C)CO)C(=O)c2cc(/C=C/c3ccccc3)cnc2O[C@@H]1CN(C)S(C)(=O)=O	nt	82.9*	nt	3.5	8.7[16.7 µM]
COc1ccc(-c2nnc(SCC(=O)Nc3ccccc3OC)o2)cc1	-2.6	-9.4	nt	1.8	31.2
Cc1ccsc1C(=O)NNC(=O)c1cccc(S(=O)(=O)N2CCCC2)c1	-0.4	1.5	83.3*	-2.6	0.2
C[C@@H]1CN([C@@H](C)CO)S(=O)(=O)c2ccc(/C=C/c3ccccc3)cc2O[C@@H]1CN(C)C(=O)NC1CCCCC1	nt	-0.6	nt	-1.6	-40.9[16.7 µM]
Cc1oc2cc3oc(=O)c(CCC(=O)NCCN4CCOCC4)c(C)c3cc2c1C	-0.5	7.8	-2.1	-1.2	-6.1
COc1cc(OC)c2c(-c3cccc(-c4ccc(N(C)C)cc4)c3)cc(=O)oc2c1	-0.5	0.1	-3.7	0.0	97.2*
C[C@H](CO)N1C[C@H](C)[C@@H](CN(C)Cc2ccncc2)Oc2ncc(C#Cc3ccccn3)cc2C1=O	nt	-1.4	nt	-2.9	-5.3[16.7 µM]
CCN(CC)c1ccc(/C=N/N2CCN(c3ccccn3)CC2)cc1	-0.1	nt	42.6*	nt	-5.1
COc1ccc(-c2cn3cc([N+](=O)[O-])ccc3n2)cc1OC	-0.4	nt	60.1*	nt	nt
CCCN(CCC)C(=O)c1cc(-c2ccc3c(c2)OCO3)nc2ccccc12	-0.8	5.3	-2.5	9.3	22.5
COc1ccc(NC(=O)Nc2ccc3c(c2)C(=O)N([C@H](C)CO)C[C@@H](C)[C@@H](CN(C)Cc2ccc(Cl)c(Cl)c2)OCCCC[C@H](C)O3)cc1	nt	1.8	nt	1.4	-4.4[16.7 µM]
CCC1Oc2ccc(C)cc2N(CC(=O)NCCCN2CCCC2)C1=O (stereo unspecified)	0.2	-0.3	35.8*	-3.6	2.6
COc1ccc(C)cc1-n1c(SCC(=O)Nc2cc(C)on2)nc2sc(C)c(C)c2c1=O	nt	-0.4	80.6*	-2.4	10.5
CC(=O)N1CCCCN2[C@@H](CO)[C@@H](c3ccc(Br)cc3)[C@@H]2C1	nt	-1.3	nt	5.2	1.0[16.7 µM]
CCC(=O)N1[C@@H]2Cn3c(cccc3=O)[C@H]1[C@@H](C(=O)NCc1ccccc1)[C@@H]2CO	nt	99.4*	nt	-0.2	20.8[16.7 µM]
CN1CCN(c2nc3c(c(=O)[nH]c(=O)n3C)n2Cc2cccc(Br)c2)CC1	-1.1	-0.3	-2.5	-1.1	-2.2
SMILES	CAL PDZ FP-1	Cneo AK release	CAL PDZ FP-2	PglD DTNB	miR-122 sensor
O=C(NC1CCCCC1)c1ccc(CS(=O)(=O)c2ccc(Cl)cc2)o1	-1.0	-0.3	4.3	-4.7	1.5
O=C(c1nc2ccc(Cl)cn2c1CN1CCC(CO)CC1)N1CCc2ccccc2C1	-0.1	5.4	38.0*	0.4	3.6
C[C@@H]1CN([C@H](C)CO)C(=O)c2cc(NC(=O)C3CCCCC3)ccc2O[C@@H](C)CCCCO[C@@H]1CN(C)S(=O)(=O)c1ccc(Cl)cc1	nt	-3.3	nt	-1.2	-1.3[16.7 µM]
Cc1ccc(NC(=O)CN(C)C(=O)COc2cccc3ccc(C)nc23)cc1	-0.3	-0.1	70.7*	-3.9	30.0
CN1CCN(C(=O)C[C@@H]2CC[C@H]3[C@@H](COC[C@H](O)CN3C(=O)Cc3ccccc3)O2)CC1	nt	93.8*	nt	-45.4	-3.7[16.7 µM]
Cc1cc(C(=O)Nc2cccc3c2O[C@H](CN(C)Cc2ccc(C(F)(F)F)cc2)[C@@H](C)CN([C@H](C)CO)C3=O)n(C)n1	nt	20.2	nt	-0.9	276.3*[16.7 µM]
CCOC(=O)C1CCN(C(=O)/C(=C/c2ccccc2)NC(=O)c2ccccc2)CC1	nt	4.7	50.7*	3.9	1.9
COc1ccc(C(=O)NCc2nnc(SCC(=O)Nc3ccccc3F)o2)cc1	-1.0	-2.2	-0.9	8.8	1.2
CN(C)CCCCOc1ccc(Br)cc1Cl	-3.4	nt	83.5*	nt	nt
COc1ccc(NC(=O)CCNC(=O)C2CCN(S(=O)(=O)c3ccc(OC)cc3)CC2)cc1	-1.8	-0.6	-6.8	-8.0	1.9
CC(CN1CCN(C)CC1)OC(=O)c1ccccc1 (stereo unspecified)	nt	14.6	-3.6	2.5	-2.3
COc1cccc(CSc2nnc(-c3ccncc3)n2C)c1	-0.1	2.0	40.0*	4.9	-9.7
Cc1ccc(NS(=O)(=O)c2cccc3nsnc23)cc1C	-0.2	0.2	-2.2	-2.2	114.1*
COc1cccc(-c2ccc3c(c2)[C@H]2[C@H](CCN2C(=O)c2ccccc2F)[C@@H](CO)N3C)c1	nt	3.6	nt	-1.9	4.0[16.7 µM]
CCC/C(O)=C1\C(=O)CC(C)(C)CC1=Nc1ccc(OC)cc1OC	0.1	7.6	60.1*	-4.7	40.7
COc1cc(COCC(O)CN2CCOCC2)cc(OC)c1OC (stereo unspecified)	-0.2	2.4	56.1*	-0.3	-11.1
Cc1ccccc1SCC(=O)OCC(=O)NCc1ccccc1	0.4	-0.3	0.2	3.0	3.0
Cc1ccc(NC(=O)C(=O)c2c(-c3ccccc3)cc3ccccn23)cc1S(=O)(=O)N1CCOCC1	-3.3	-2.5	-1.1	0.4	247.5*
O=C(CSCc1ccc(Cl)cc1)NN=C1CCCC1	-0.4	nt	72.0*	nt	nt
C[C@@H]1CN([C@@H](C)CO)C(=O)c2cc(NS(=O)(=O)c3cn(C)cn3)ccc2O[C@@H](C)CCCCO[C@H]1CN(C)CC1CC1	nt	57.2	nt	1.4	-5.5[16.7 µM]
COCC(=O)Nc1ccc2c(c1)C(=O)N(C)C[C@@H](OC)[C@@H](C)CN(CCc1ccccc1)[C@@H](C)CO2	nt	4.3	nt	-0.1	nt
C[C@H](CO)N1C[C@H](C)[C@@H](CN(C)S(=O)(=O)c2ccccc2)Oc2ccc(NC(=O)Nc3ccccc3)cc2CC1=O	nt	3.3	nt	5.4	1.4[16.7 µM]
Cc1ccc(-c2ccc3c(c2)O[C@H](CN(C)C(=O)CC2CC2)[C@H](C)CN([C@H](C)CO)S3(=O)=O)cc1	nt	-4.7	nt	-0.4	-40.1[16.7 µM]
